Measured values reported in ChEMBL document CHEMBL3407486, “Additivity or cooperativity: which model can predict the influence of simultaneous incorporation of two or more functionalities in a ligand molecule?” (Eur J Med Chem, 2015).

Biological target: T1, Thermolysin (Bacillus thermoproteolyticus, UniProt P00800)
T1 sequence (P00800 whole entry): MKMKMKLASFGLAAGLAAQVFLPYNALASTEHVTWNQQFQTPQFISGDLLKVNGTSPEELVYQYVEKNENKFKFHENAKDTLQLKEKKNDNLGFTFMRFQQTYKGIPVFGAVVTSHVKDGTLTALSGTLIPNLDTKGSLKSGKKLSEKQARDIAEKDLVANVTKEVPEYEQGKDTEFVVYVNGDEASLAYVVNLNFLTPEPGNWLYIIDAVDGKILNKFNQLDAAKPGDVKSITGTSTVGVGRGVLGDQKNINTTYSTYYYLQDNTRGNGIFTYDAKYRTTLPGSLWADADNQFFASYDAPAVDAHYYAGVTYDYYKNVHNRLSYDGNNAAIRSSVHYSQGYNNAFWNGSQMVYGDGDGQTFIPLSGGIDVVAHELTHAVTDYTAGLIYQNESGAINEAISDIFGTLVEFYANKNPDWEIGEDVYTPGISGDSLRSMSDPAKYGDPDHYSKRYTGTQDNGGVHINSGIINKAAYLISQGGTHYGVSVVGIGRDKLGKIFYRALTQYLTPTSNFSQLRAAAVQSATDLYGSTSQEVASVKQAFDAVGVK
Assay: Inhibition of Bacillus thermoproteolyticus TLN using 2-furanacryloyl-Gly-Leu-NH2 substrate by biochemical assay
Method in brief: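 Read photometrically at 345 nm, 25.0 ± 0.2 °C, in 0.05 M Tris with 0.02 M CaCl2, 2.5 M NaBr, 1.25% DMF, pH 7.3. Final enzyme ~8 nM (stock quantified by A280). Inhibitor spanned 0.5Ki–10Ki. IC50 from υ0/υi vs [I] plots (Ki above 30 nM) or Henderson plots (below). Ki via Cheng-Prusoff (Km 3.9 ± 0.6 mM), averaged over at least three determinations.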

Compound | Ki [nM]
C[C@H](NP(=O)(O)CNC(=O)OCc1ccccc1)C(=O)NCCc1ccccc1 | 45200
CC(C)C[C@H](NC(=O)[C@H](C)NP(=O)(O)CNC(=O)OCc1ccccc1)C(=O)O | 5920
CC[C@H](NP(=O)(O)CNC(=O)OCc1ccccc1)C(=O)N[C@@H](CC(C)C)C(=O)O | 596
CCC[C@H](NP(=O)(O)CNC(=O)OCc1ccccc1)C(=O)N[C@@H](CC(C)C)C(=O)O | 29
CC(C)C[C@H](NC(=O)[C@H](CC(C)C)NP(=O)(O)CNC(=O)OCc1ccccc1)C(=O)O | 10
CC(C)C[C@H](NP(=O)(O)CNC(=O)OCc1ccccc1)C(=O)NCCc1ccccc1 | 296
CCC[C@H](NC(=O)[C@H](CC(C)C)NP(=O)(O)CNC(=O)OCc1ccccc1)C(=O)O | 5.5
CCCC[C@H](NC(=O)[C@H](CC(C)C)NP(=O)(O)CNC(=O)OCc1ccccc1)C(=O)O | 5.3
CCC(C)[C@H](NC(=O)[C@H](CC(C)C)NP(=O)(O)CNC(=O)OCc1ccccc1)C(=O)O (some centres undefined) | 12
CC(C)C[C@H](NP(=O)(O)CNC(=O)OCc1ccccc1)C(=O)N[C@@H](Cc1cccs1)C(=O)O | 24
CNC(=O)[C@H](C)NP(=O)(O)CNC(=O)OCc1ccccc1 | 185000
CCNC(=O)[C@H](C)NP(=O)(O)CNC(=O)OCc1ccccc1 | 56200
CCCNC(=O)[C@H](C)NP(=O)(O)CNC(=O)OCc1ccccc1 | 12400
C[C@H](NP(=O)(O)CNC(=O)OCc1ccccc1)C(=O)NCC(=O)O | 189000
C[C@H](NC(=O)[C@H](C)NP(=O)(O)CNC(=O)OCc1ccccc1)C(=O)O | 7200
CC[C@H](NC(=O)[C@H](C)NP(=O)(O)CNC(=O)OCc1ccccc1)C(=O)O | 1370
C[C@H](NP(=O)(O)CNC(=O)OCc1ccccc1)C(=O)N[C@@H](Cc1ccccc1)C(=O)O | 31100
CC(C)C[C@H](NP(=O)(O)CNC(=O)OCc1ccccc1)C(=O)N[C@@H](Cc1ccccc1)C(=O)O | 54

Second part, the compound after the results:

Ki [nM] | Compound
19500 | CC(C)CCNC(=O)[C@H](C)NP(=O)(O)CNC(=O)OCc1ccccc1
1970 | CC[C@H](NP(=O)(O)CNC(=O)OCc1ccccc1)C(=O)NCCC(C)C
219 | CCC[C@H](NP(=O)(O)CNC(=O)OCc1ccccc1)C(=O)NCCC(C)C
69 | CC(C)CCNC(=O)[C@H](CC(C)C)NP(=O)(O)CNC(=O)OCc1ccccc1
60 | CCCNC(=O)[C@H](CC(C)C)NP(=O)(O)CNC(=O)OCc1ccccc1
67 | CCCCNC(=O)[C@H](CC(C)C)NP(=O)(O)CNC(=O)OCc1ccccc1
59 | CCCCCNC(=O)[C@H](CC(C)C)NP(=O)(O)CNC(=O)OCc1ccccc1
37 | CC(C)CNC(=O)[C@H](CC(C)C)NP(=O)(O)CNC(=O)OCc1ccccc1
100 | CC(C)C[C@H](NP(=O)(O)CNC(=O)OCc1ccccc1)C(=O)NCC(C)(C)C
26 | CCC(C)CNC(=O)[C@H](CC(C)C)NP(=O)(O)CNC(=O)OCc1ccccc1 (some centres undefined)
43 | CC(C)C[C@H](NP(=O)(O)CNC(=O)OCc1ccccc1)C(=O)NCCC(C)(C)C
189 | CC(C)C[C@H](NP(=O)(O)CNC(=O)OCc1ccccc1)C(=O)NCCc1cccs1
4.9 | CC[C@H](NC(=O)[C@H](CC(C)C)NP(=O)(O)CNC(=O)OCc1ccccc1)C(=O)O
5.8 | CC(C)C[C@H](NP(=O)(O)CNC(=O)OCc1ccccc1)C(=O)N[C@H](C(=O)O)C(C)C
31 | CC(C)C[C@H](NP(=O)(O)CNC(=O)OCc1ccccc1)C(=O)N[C@H](C(=O)O)C(C)(C)C
40 | CC(C)C[C@H](NP(=O)(O)CNC(=O)OCc1ccccc1)C(=O)N[C@@H](CC(C)(C)C)C(=O)O
